Compound activity (PubChem BioAssay)
Only some compounds are listed: those with a hit (about 1.8% of all), similar ones and a draw of the others.
Gli-Sufu block: Gli-Sufu pathway antagonists, primary screen, luciferase luminescence, Sufu-KO-LIGHT cells, uHTS | AID 588413, 2011 | Sufu-KO-LIGHT fibroblasts, Gli luciferase reporter luminescence | inhibition, % at 5 µM | 340,000 tested, 0.74% active;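 active means inhibition above about 55%, limit read from the data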
697 NFkB inh: inhibitors of PMA/ionomycin-induced NF-kB reporter, 697 cells, primary screen, B-cell NF-kB inhibitor project, cell-based, luminescence, uHTS; 697 B-cell NF-kB luciferase reporter, 16 h; inhibition, % at 4 µM; 330,000 tested, 0.33% active; AID 435022, 2010; in the data active means inhibition above about 35%
NR2E3 ag-1: NR2E3 agonists in two-hybrid cells, primary screen, cell-based, luminescence, CHO-S, Gal4-NCOR/VP16-NR2E3; Photoreceptor-specific nuclear receptor (Homo sapiens), Q9Y5X4; luciferase; inhibition of corepressor binding, % at 3.98 µM; 360,000 tested, 0.35% active; AID 602229, 2012;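 active means inhibition above the mean of all tested compounds plus 3 SD, cut at about 70% in these data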;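 further: higher means lower luciferase signal from less NR2E3 corepressor binding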
GalR3 antag: GalR3 antagonists in HEK293 cells, primary screen, cell-based, fluorescence readout; Galanin receptor type 3 (Homo sapiens), O60755; HEK293 GalR3-CNG cAMP membrane potential fluorescence; galR3 body fused to GalR1 C-terminus; inhibition, % at 3 µM; 360,000 tested, 0.44% active; AID 651719, 2012;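 active means inhibition above the screen-wide average plus 3 SD, cut at about 13% in these data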;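 further: forskolin and galanin both at EC90 stimulate the cells; cAMP rise reported by CNG channel membrane potential dye signal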
Target sequence (O60755 1-299 limits assumed): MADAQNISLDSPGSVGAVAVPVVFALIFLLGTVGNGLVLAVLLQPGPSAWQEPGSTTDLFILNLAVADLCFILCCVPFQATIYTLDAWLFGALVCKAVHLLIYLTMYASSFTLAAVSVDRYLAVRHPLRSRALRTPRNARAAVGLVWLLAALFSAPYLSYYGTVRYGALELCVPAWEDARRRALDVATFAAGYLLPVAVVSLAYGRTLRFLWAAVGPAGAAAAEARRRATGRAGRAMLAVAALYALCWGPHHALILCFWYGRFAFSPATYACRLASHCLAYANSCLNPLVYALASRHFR
Jurkat NFkB inh: inhibitors of induced NF-kB luciferase reporter, primary screen, TCR NF-kB activation inhibitor project, cell-based, luminescence, uHTS | Jurkat, PMA/ionomycin-induced NF-kB luciferase reporter | inhibition, % at 4 µM | 330,000 tested, 0.53% active; in the data active means inhibition above about 50%
NR2E3 ag-2: inhibitors of NR2E3-RetCOR corepressor binding, primary screen, NR2E3 agonist project, biochemical, TR-FRET, GST-NR2E3, biotin-RetCOR; 1536-well; Photoreceptor-specific nuclear receptor (Homo sapiens), Q9Y5X4; AID 2300, 2010; 320,000 tested, 0.12% active; inhibition of corepressor binding, % at 4.78 µM;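 active means percent inhibition above the cutoff of mean plus 3 SD of all tested compounds, set per screening campaign, cut at about 20% in these data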
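Material: NR2E3–RetCOR corepressor complex / Amount: 1.35 nM GST-NR2E3 / Medium: Tris pH 7.5 / Compound: single nominal compound dose of 4.8 µM / Incubation: 5 h at 4 °C / Technique: TR-FRET, Eu(K)-anti-GST donor, streptavidin-D2 acceptor, ex 340, em 617/671 nm / Read-out basis: percent loss of FRET ratio relative to control wells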
Gli-Sufu confirm: Gli-SUFU pathway antagonists, confirmation, single concentration, luciferase luminescence, Sufu-KO-LIGHT cells | shares compounds with Gli-Sufu block | Gli luciferase reporter | inhibition, % at 5 µM | 2,500 tested, 40% active;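 active means mean inhibition at 5 µM reaching about 45%, limit read from the data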
SufuKO cytotox: cytotoxicity in Sufu-KO-LIGHT cells, confirmation, cytotoxicity control for Gli-SUFU antagonist project, cell-based, ATP luminescence, single concentration; 2,500 tested, 32% active; cytotoxicity, % at 5 µM; shares compounds with Gli-Sufu block;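 active means mean cytotoxicity at 5 µM above about 25%, limit read from the data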;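 further: cells exposed to compound overnight for roughly 16 to 18 hours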
Wnt3a cs: Wnt3a reporter signal inhibition, confirmation, counter-screen for Gli-SUFU antagonist project, Wnt-LIGHT cells, luminescence, single concentration; shares compounds with Gli-Sufu block; Wnt3a-driven luciferase reporter; inhibition, % at 6.25 µM; 2,500 tested, 20% active; AID 651995, 2013;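 active means mean inhibition above about 25%, limit read from the data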
Of the large screens only hits and unclear results are named; the others gave an inactive call (follow-up assays come after a bar, where shown).

Cc1ccc(NS(=O)(=O)c2ccc(-c3ccc(=O)[nH]n3)o2)cc1Cl	none | Gli-Sufu confirm inactive | SufuKO cytotox inactive | Wnt3a cs inactive
O=C(Nc1ccc(C(=O)NC2CCCCC2)cc1)c1cccnc1	Gli-Sufu block 55 | Gli-Sufu confirm inactive | SufuKO cytotox inactive | Wnt3a cs inactive
CCOc1cc(C(=O)OCc2cccc(OC)c2OC)ccc1OCC(=O)N1CCOCC1	Gli-Sufu block 71 | Gli-Sufu confirm inactive | SufuKO cytotox inactive | Wnt3a cs inactive
CCC(c1nnnn1C1CCCCC1)N1CCN(C(=O)c2ccco2)CC1 (configuration not stated)	none
CSc1ncccc1C(=O)N1CCCC(C(=O)c2ccc3ccccc3c2)C1 (configuration not stated)	none
CCc1ccccc1NC(=S)N=Nc1c(O)n(C)c2ccc(S(=O)(=O)N3CCOCC3)cc12	Gli-Sufu block 65.9 | Gli-Sufu confirm 47.7 | SufuKO cytotox inactive | Wnt3a cs inactive
CC(C)CN(C(=O)C1COc2ccccc2O1)c1c(N)n(CC(C)C)c(=O)[nH]c1=O (configuration not stated)	none
CCCCNCCCOc1cccc(Cl)c1Cl	Gli-Sufu block 62 | Gli-Sufu confirm inactive | SufuKO cytotox inactive | Wnt3a cs inactive
COC(=O)c1[nH]c2cc(OC)ccc2c1NC(=O)CN1CCC(C(N)=O)(N2CCCCC2)CC1	Gli-Sufu block 75 | Gli-Sufu confirm inactive | SufuKO cytotox inactive | Wnt3a cs inactive
COc1ccc(CNS(=O)(=O)c2csc(C(N)=O)c2)cc1OC	Gli-Sufu block 55 | Gli-Sufu confirm inactive | SufuKO cytotox inactive | Wnt3a cs inactive
Cc1ccc(C)c(NC(=S)N=Nc2c(O)n(C)c3ccc(S(=O)(=O)N4CCOCC4)cc23)c1	none
CCNC(=O)C(=O)NCC(c1cccs1)S(=O)(=O)c1ccc(C)cc1 (configuration not stated)	none | Gli-Sufu confirm inactive | SufuKO cytotox inactive | Wnt3a cs inactive
Cc1ccnc(NC(=O)CCC(=O)N(CC(=O)NCc2ccc(F)cc2)Cc2ccco2)c1	Gli-Sufu block 63 | Gli-Sufu confirm inactive | SufuKO cytotox inactive | Wnt3a cs inactive
CCN(C(=O)CN1CCCCC1C)c1c(N)n(Cc2ccccc2)c(=O)[nH]c1=O (configuration not stated)	none
O=C(Nc1nnc(-c2cccs2)o1)c1cccc(F)c1	none | Gli-Sufu confirm inactive | SufuKO cytotox inactive | Wnt3a cs inactive
O=C(c1cccc(S(=O)(=O)N2CCCc3ccccc32)c1)N1CCN(c2ccccc2)CC1	none (no result: NR2E3 ag-2) | Gli-Sufu confirm inactive | SufuKO cytotox inactive | Wnt3a cs inactive
COc1cc(CCC(=O)Nc2ccc(C)c(S(=O)(=O)N3CCCCCC3)c2)cc(OC)c1OC	none | Gli-Sufu confirm inactive | SufuKO cytotox inactive | Wnt3a cs inactive
Cn1c(=O)c2ccccc2n(Cc2cccc(F)c2)c1=O	none | Gli-Sufu confirm inactive | SufuKO cytotox inactive | Wnt3a cs inactive
COc1ccc(C(=O)COC(=O)CCc2nc3ccccc3[nH]c2=O)cc1Br	none
CC(C)(C)C1CCN2CCCC(c3ccccc3)(C1)C2=O (configuration not stated)	none (no result: Gli-Sufu block, 697 NFkB inh, Jurkat NFkB inh, NR2E3 ag-2)
CN(C)c1ccccc1C(=O)N1CCCC(C(=O)c2ccc3ccccc3c2)C1 (configuration not stated)	Gli-Sufu block 61 | Gli-Sufu confirm inactive | SufuKO cytotox inactive | Wnt3a cs inactive
CC(C)C[C@@H](C(=O)NCc1ccco1)N1C(=O)N2CCc3c([nH]c4ccccc34)[C@@]2(C)C1=O	none
